Calls of active or inactive are those of the source. The rule behind the calls is not given here.
How the values were obtained:
Format in all cases: functional, cell-based
[1] = Cytotoxicity against human A549 cells assessed as growth inhibition after 48 hrs by SRB assay; conditions: A549, 48 h
HepG2 [2] = assay: Lipid lowering activity in human HepG2 cells assessed as decrease in total cholesterol level at 10 uM treated 12 hrs post oleic acid addition measured 6 hrs post dose
Procedure, shortened: (§1)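 HepG2 cells (ATCC origin) grown in DMEM with 10% FBS and penicillin/streptomycin to 70–80% confluence. They were loaded with 100 μM oleic acid in DMEM for 12 h, then exposed for 6 h to 10 μM compound, lovastatin as positive control, or oleic acid alone. Read-outs were Oil-Red O staining (n = 8) or TC/TG determination (n = 3). Each experiment was repeated at least three times; means ± SEM.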

HepG2 [3] = assay: Lipid lowering activity in human HepG2 cells assessed as decrease in oleic acid elicited lipid accumulation at 10 uM treated 12 hrs post oleic acid addition measured 6 hrs post dose by oil-red O staining method; procedure, shortened: as §1
HepG2 [4] = assay: Lipid lowering activity in human HepG2 cells assessed as decrease in triglyceride level at 10 uM treated 12 hrs post oleic acid addition measured 6 hrs post dose; procedure, shortened: as §1
[5] = Cytotoxicity against human HeLa cells assessed as growth inhibition after 48 hrs by SRB assay
[6] = Cytotoxicity against human HL60 cells assessed as growth inhibition after 48 hrs by SRB assay; conditions: HL-60, 48 h
[7] = Cytotoxicity against human K562 cells assessed as growth inhibition after 48 hrs by SRB assay; conditions: K562, 48 h

Compound | IC50 [1] [µM] | Activity (HepG2 [2]) | Activity (HepG2 [3]) | Activity (HepG2 [4]) | IC50 [5] [µM] | IC50 [6] [µM] | IC50 [7] [µM]
NC(=O)c1c[nH]c([C@@H](O)c2ccccc2)cc1=O | > 50 | Active | Active | Active | > 50 | > 50 | > 50
COC(=O)c1c[nH]c([C@@H](O)c2ccccc2)cc1=O | > 50 | Active | Active | Active | > 50 | > 50 | > 50
CC(C)CC(=O)NC(=O)c1c[nH]c([C@@H](O)c2ccccc2)cc1=O | > 50 |  |  |  | > 50 | > 50 | > 50
CC(=O)O[C@@H](c1ccccc1)c1cc(=O)c(C(N)=O)cn1CCO | > 50 | Active | Active | Active | > 50 | > 50 | > 50
CC(=O)O[C@@H](c1ccccc1)c1cc(=O)c(C(=O)NC(=O)CC(C)C)cn1CCO | > 50 | Active | Active | Active | > 50 | > 50 | > 50
CC(C)CC(=O)NC(=O)c1cn(CCO)c([C@@H](O)c2ccccc2)cc1=O | > 50 |  |  |  | > 50 | > 50 | > 50
NC(=O)c1cn(CCO)c([C@@H](O)c2ccccc2)cc1=O | > 50 |  |  |  | > 50 | > 50 | > 50

Reference: ChEMBL document CHEMBL3861970, “Penipyridones A-F, Pyridone Alkaloids from Penicillium funiculosum” (J Nat Prod, 2016)
